Measured values published in ChEMBL document CHEMBL1145189, “Synthesis and evaluation of S-acyl-2-thioethyl esters of modified nucleoside 5'-monophosphates as inhibitors of hepatitis C virus RNA replication” (J Med Chem, 2005).
Values joined by “and” are separate entries in the source; they are usually repeats but may differ in a detail not shown here. Equal entries are not always repeated. Blank lines part the entries; values can stand above or below the compound they belong to.

How the values were obtained:
[1] = Effective concentration against hepatitis C virus RNA replication in a subgenomic bicistronic replicon in HBI10A cells; format: functional, cell-based; conditions: Homo sapiens
Summary of the method: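 Stable Huh-7-derived HBI10A hepatoma line carrying a subgenomic bicistronic HCV replicon. Compound incubated with cells for 24 h. Relative replicon RNA then quantified by in situ ribonuclease protection assay.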

[2] = Cytotoxic concentration of compound in human HBI10A cells infected with hepatitis C virus in MTS assay; format: functional
Summary of the method: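 MTS cytotoxicity run on samples parallel to the replicon assay, at the same time (24 h compound exposure). Cells plated at 2.0 × 10⁴/well and compound added next day at 2× in medium. Incubation at 37 °C, 5% CO₂. MTS reagent added for 1 h, then absorbance read at 490 nm.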

[3] = Inhibitory concentration against hepatitis C virus NS5B-mediated RNA synthesis in HBI10A cells; format: functional, cell-based; conditions: Homo sapiens
Huh-7 [4] = assay: Average intracellular Metabolism was measured in human Huh-7 cells after 3 h of incubation; format: functional
Summary of the method: (§1)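 Radiolabeled 5-[³H] compound at 2 µM incubated with Huh-7 (passage 27) or HBI10A (passage 15) cells for 3 or 23 h. Cells extracted and analysed by ion pair reverse-phase HPLC. Triphosphate reported as pmol/million cells, with major metabolic byproducts noted. Averages of at least three separate experiments.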

[5] = Average intracellular Metabolism was measured in human HBI10A cells after 3 h of incubation; format: functional; summary of the method: as §1
Huh-7 [6] = assay: Average intracellular Metabolism was measured in human Huh-7 cells after 23 hr of incubation; format: functional; summary of the method: as §1
[7] = Average intracellular Metabolism was measured in human HBI10A cells after 23 hr of incubation; format: functional; summary of the method: as §1
CHO [8] = assay: Percent of CHO cells with chromosomal aberrations were determined at 700 uM compound after 20 hr of treatment (harvested at 42h of treatment); format: functional, Cricetulus griseus
Summary of the method: (§2)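 CHO (clone WBL) monolayers treated for 20 h without S-9, with DMSO stock diluted 100-fold into medium. Harvest at 20, 30 or 42 h after dosing; colcemid added 1–2 h before harvest for metaphase arrest. Cells fixed, and 200 cells scored per point for % aberrant cells. Points not scored where toxicity prevented it. Comparison against concurrent controls.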

CHO [9] = assay: Percent of CHO cells with chromosomal aberrations were determined at 700 uM compound after 20 h of treatment (harvested at 30h of treatment); Not scored because of toxicity; format: functional, cell-based; conditions: Cricetulus griseus; summary of the method: as §2
CHO [10] = assay: Percent of CHO cells with chromosomal aberrations were determined at 550 uM compound after 20 hr of treatment (harvested at 20h of treatment); format: functional, Cricetulus griseus; summary of the method: as §2
CHO [11] = assay: Effect of compound (550 uM) on growth of CHO cells measured as population doublings from the beginning of the experiment as percent of controls after 20 hr of treatment (harvested at 20h of treatment); format: functional, Cricetulus griseus
Summary of the method: (§3)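 Exponentially growing CHO (clone WBL) monolayers treated for 20 h without S-9. DMSO stock diluted 100-fold into medium, giving 1% v/v DMSO as vehicle control. Cultures harvested at 20, 30 or 42 h after dosing. Growth expressed as population doublings from start of experiment as a percentage of controls.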

CHO [12] = assay: Effect of compound (550 uM) on growth of CHO cells measured as population doublings from the beginning of the experiment as percent of controls after 20 hr of treatment (harvested at 42h of treatment); format: functional, Cricetulus griseus; summary of the method: as §3
CHO [13] = assay: Percent of CHO cells with chromosomal aberrations were determined at 800 uM compound after 20 hr of treatment (harvested at 30h of treatment); Not scored because of toxicity; format: functional, cell-based; conditions: Cricetulus griseus; summary of the method: as §2
CHO [14] = assay: Percent of CHO cells with chromosomal aberrations were determined at 700 uM compound after 20 hr of treatment (harvested at 20h of treatment); Not scored because of toxicity; format: functional, cell-based; conditions: Cricetulus griseus; summary of the method: as §2
CHO [15] = assay: Percent of CHO cells with chromosomal aberrations were determined at 800 uM compound after 20 hr of treatment (harvested at 42h of treatment); Not scored because of toxicity; format: functional, cell-based; conditions: Cricetulus griseus; summary of the method: as §2
CHO [16] = assay: Effect of compound (800 uM) on growth of CHO cells measured as population doublings from the beginning of the experiment as percent of controls after 20 hr of treatment (harvested at 20h of treatment); format: functional, Cricetulus griseus; summary of the method: as §3
CHO [17] = assay: Effect of compound (650 uM) on growth of CHO cells measured as population doublings from the beginning of the experiment as percent of controls after 20 hr of treatment (harvested at 20h of treatment); format: functional, Cricetulus griseus; summary of the method: as §3
CHO [18] = assay: Effect of compound (600 uM) on growth of CHO cells measured as population doublings from the beginning of the experiment as percent of controls after 20 hr of treatment (harvested at 30h of treatment); format: functional, Cricetulus griseus; summary of the method: as §3
CHO [19] = assay: Effect of compound (550 uM) on growth of CHO cells measured as population doublings from the beginning of the experiment as percent of controls after 20 hr of treatment (harvested at 30h of treatment); format: functional, Cricetulus griseus; summary of the method: as §3
CHO [20] = assay: Effect of compound (700 uM) on growth of CHO cells measured as population doublings from the beginning of the experiment as percent of controls after 20 h of treatment (harvested at 30h of treatment); format: functional, Cricetulus griseus; summary of the method: as §3
CHO [21] = assay: Percent of CHO cells with chromosomal aberrations were determined at 650 uM compound after 20 hr of treatment (harvested at 20h of treatment); Not scored because of toxicity; format: functional, cell-based; conditions: Cricetulus griseus; summary of the method: as §2
CHO [22] = assay: Effect of compound (700 uM) on growth of CHO cells measured as population doublings from the beginning of the experiment as percent of controls after 20 hr of treatment (harvested at 20h of treatment); format: functional, Cricetulus griseus; summary of the method: as §3
CHO [23] = assay: Percent of CHO cells with chromosomal aberrations were determined at 600 uM compound after 20 hr of treatment (harvested at 42h of treatment); format: functional, Cricetulus griseus; summary of the method: as §2
CHO [24] = assay: Effect of compound (800 uM) on growth of CHO cells measured as population doublings from the beginning of the experiment as percent of controls after 20 hr of treatment (harvested at 30h of treatment); format: functional, Cricetulus griseus; summary of the method: as §3
CHO [25] = assay: Percent of CHO cells with chromosomal aberrations were determined at 650 uM compound after 20 hr of treatment (harvested at 30h of treatment); format: functional, Cricetulus griseus; summary of the method: as §2
CHO [26] = assay: Effect of compound (700 uM) on growth of CHO cells measured as population doublings from the beginning of the experiment as percent of controls after 20 hr of treatment (harvested at 42h of treatment); format: functional, Cricetulus griseus; summary of the method: as §3
CHO [27] = assay: Effect of compound (650 uM) on growth of CHO cells measured as population doublings from the beginning of the experiment as percent of controls after 20 hr of treatment (harvested at 42h of treatment); format: functional, Cricetulus griseus; summary of the method: as §3
CHO [28] = assay: Effect of compound (650 uM) on growth of CHO cells measured as population doublings from the beginning of the experiment as percent of controls after 20 hr of treatment (harvested at 30h of treatment); format: functional, Cricetulus griseus; summary of the method: as §3
CHO [29] = assay: Effect of compound (600 uM) on growth of CHO cells measured as population doublings from the beginning of the experiment as percent of controls after 20 hr of treatment (harvested at 20h of treatment); format: functional, Cricetulus griseus; summary of the method: as §3
CHO [30] = assay: Percent of CHO cells with chromosomal aberrations were determined at 550 uM compound after 20 hr of treatment (harvested at 30h of treatment); format: functional, Cricetulus griseus; summary of the method: as §2
CHO [31] = assay: Percent of CHO cells with chromosomal aberrations were determined at 600 uM compound after 20 hr of treatment (harvested at 20h of treatment); format: functional, Cricetulus griseus; summary of the method: as §2
CHO [32] = assay: Effect of compound (600 uM) on growth of CHO cells measured as population doublings from the beginning of the experiment as percent of controls after 20 hr of treatment (harvested at 42h of treatment); format: functional, Cricetulus griseus; summary of the method: as §3
CHO [33] = assay: Effect of compound (800 uM) on growth of CHO cells measured as population doublings from the beginning of the experiment as percent of controls after 20 hr of treatment (harvested at 42h of treatment); format: functional, Cricetulus griseus; summary of the method: as §3
CHO [34] = assay: Percent of CHO cells with chromosomal aberrations were determined at 800 uM compound after 20 hr of treatment (harvested at 20h of treatment); Not scored because of toxicity; format: functional, cell-based; conditions: Cricetulus griseus; summary of the method: as §2
CHO [35] = assay: Percent of CHO cells with chromosomal aberrations were determined at 600 uM compound after 20 hr of treatment (harvested at 30h of treatment); format: functional, Cricetulus griseus; summary of the method: as §2

Compound: Nc1ccn([C@@H]2O[C@H](CO)C[C@H]2O)c(=O)n1
EC50 [1]: 25 µM
IC50 [3]: 1.2 µM
CC50 [2]: > 50 µM

Compound: CO[C@@H]1[C@H](O)[C@@H](CO)O[C@H]1n1ccc(N)nc1=O
EC50 [1]: 21 µM
IC50 [3]: 3.8 µM
Activity (Huh-7 [4]): 0.17 pmol/million cells
Activity [5]: 0.05 pmol/million cells
Activity (Huh-7 [6]): 0.61 pmol/million cells
CC50 [2]: > 100 µM
Activity [7]: 0.18 pmol/million cells

Compound: CO[C@@H]1[C@H](O)[C@@H](CO)O[C@H]1n1ccc2c(O)nc(N)nc21
EC50 [1]: > 50 µM
IC50 [3]: 0.35 µM

More lines, main results first:

EC50 [1]: > 50 µM
Compound: CO[C@@H]1[C@H](O)[C@@H](COP(=O)(OCCSC(=O)C(C)(C)C)OCCSC(=O)C(C)(C)C)O[C@H]1n1cnc2c(O)nc(N)nc21
CC50 [2]: > 50 µM

EC50 [1]: 23 µM
Compound: CC(C)(C)C(=O)SCCOP(=O)(OCCSC(=O)C(C)(C)C)OC[C@@H]1C[C@@H](O)[C@H](n2cnc3c(O)nc(N)nc32)O1
CC50 [2]: > 50 µM

EC50 [1]: 1.4 µM
Compound: CC(C)(C)C(=O)SCCOP(=O)(OCCSC(=O)C(C)(C)C)OC[C@@H]1C[C@@H](O)[C@H](n2ccc(N)nc2=O)O1
CC50 [2]: > 100 µM

EC50 [1]: 3 µM
Compound: CO[C@@H]1[C@H](O)[C@@H](COP(=O)(OCCSC(=O)C(C)(C)C)OCCSC(=O)C(C)(C)C)O[C@H]1n1ccc(N)nc1=O
Aberrant cells (CHO [8]): 3.5%
Aberrant cells (CHO [9]): Not scored
Aberrant cells (CHO [10]): 0%
Growth (CHO [11]): 59%
Growth (CHO [12]): 95%
Aberrant cells (CHO [13]): Not scored
Aberrant cells (CHO [14]): Not scored
Aberrant cells (CHO [15]): Not scored
Growth (CHO [16]): 6%
Growth (CHO [17]): 27%
Growth (CHO [18]): 57%
Growth (CHO [19]): 82%
Growth (CHO [20]): 6%
Activity (Huh-7 [4]): 7.02 pmol/million cells
Aberrant cells (CHO [21]): Not scored
Activity [5]: 15.9 pmol/million cells
Growth (CHO [22]): 21%
Aberrant cells (CHO [23]): 1.5%
Growth (CHO [24]): 0%
Activity (Huh-7 [6]): 1.88 pmol/million cells
Aberrant cells (CHO [25]): 4.5% and 3%
Growth (CHO [26]): 47%
Growth (CHO [27]): 90%
Growth (CHO [28]): 46%
CC50 [2]: > 100 µM
Activity [7]: 5.8 pmol/million cells
Growth (CHO [29]): 51%
Aberrant cells (CHO [30]): 3.5%
Aberrant cells (CHO [31]): 2%
Growth (CHO [32]): 88%
Growth (CHO [33]): 0%
Aberrant cells (CHO [34]): Not scored
Aberrant cells (CHO [35]): 1.5%
